Reference: article PMC6736600 (Cell chemical biology, 2019)
Read-outs that look alike come from different tables or passages of the source.

Columns and labels:
[1] = tested on: HIV-1; details: read-out: HIV-1 IC50, cited from earlier work
[2] = molecular target: N119^3.35A CXCR4 (Homo sapiens, UniProt P61073, N119A); type: cell-based; details: for signal as % maximum of the WT signaling levels: N119^3.35A CAM, basal CAM activity roughly 47% of maximum WT response to CXCL12; for functional classification on the N119^3.35A CAM: dose-response without CXCL12, classification at 1 μM by one-way ANOVA vs DMSO
N119^3.35A CXCR4, sequence (P61073 whole entry N119A): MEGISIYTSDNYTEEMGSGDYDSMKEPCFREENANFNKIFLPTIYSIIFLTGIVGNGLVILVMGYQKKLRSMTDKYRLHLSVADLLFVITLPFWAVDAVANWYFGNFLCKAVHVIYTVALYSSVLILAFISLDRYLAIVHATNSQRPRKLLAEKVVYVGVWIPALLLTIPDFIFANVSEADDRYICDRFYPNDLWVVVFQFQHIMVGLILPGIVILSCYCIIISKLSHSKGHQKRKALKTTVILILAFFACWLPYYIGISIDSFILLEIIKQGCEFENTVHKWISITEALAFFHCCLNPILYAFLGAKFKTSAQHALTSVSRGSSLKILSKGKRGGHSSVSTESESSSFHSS

[3] = tested on: N119^3.35A/S CXCR4 CAMs; details: ref Zhang et al., 2002; cited from earlier work
[4] = tested on: N119^3.35S CXCR4 CAM; details: ref Mona et al., 2016; cited from earlier work
[5] = Cytotoxicity, methylene blue, 72 hours; type: cell-based; details: human, TZM-bl cells
[6] = tested on: HIV-1 IIIB; experiment: HIV-1 inhibition in TZM-bl reporter cells; type: cell-based; details: read-out: HIV-1 IC50, ± SD
Outline: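 TZM-bl cells (HeLa-derived; CD4, CCR5, CXCR4; LTR-driven β-galactosidase and luciferase reporters), 5 × 10³ per well, grown 1–2 days at 37°C, 5% CO2. Serially diluted test compound applied 30 min before infection with HIV-1 IIIB at MOI of one. Reporter activity read per well; IC50 from ≥ three independent experiments, standard deviation given.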

[7] = Cytotoxicity, methylene blue, 72 hours; type: cell-based; details: human, CEM cells (acute lymphoblastic lymphoma)
[8] = molecular target: human CXCR4 (Homo sapiens, UniProt P61073); details: CXCL12 binding IC50, WT CXCR4, 125I-CXCL12, HEK-293 membranes; ± SD
human CXCR4, sequence (P61073 whole entry): as the sequence (P61073 whole entry N119A) above, with A119N counted along it

IC50 [6] [nM]	IC50 [8] [nM]	SMILES	IC50 ([1]; ref Schols et al., 1997) [nM]	signal as % maximum of the WT signaling levels [2]	functional classification on the N119^3.35A CAM [2]	functional classification on N119^3.35A/S CAMs [3]	IC50 ([1]; ref Thoma et al., 2008) [nM]	effect on N119^3.35A signaling levels vs DMSO ([2]; 1 μM, p < 0.0001)	functional classification on the N119^3.35S CAM [4]	CC50 at 72 h [5] [µM]	CC50 at 72 h [7] [µM]
–	–	c1cc(CN2CCCNCCNCCCNCC2)ccc1CN1CCCNCCNCCCNCC1 [AMD3100]	4 to 10	~ 83%	partial agonism	partial agonist	–	–	–	–	–
–	–	CC1(C)CN2C(CSC(=NC3CCCCC3)NC3CCCCC3)=CSC2=N1 [IT1t, N,N’-dicyclohexylcarbamimidothioic acid (5,6-dihydro-6,6-dimethylimidazo[2,1-b]thiazol-3-yl)methyl ester]	–	~ 25%	inverse agonism	–	40	significantly reduced signaling levels	inverse agonist	–	–
4.2 ± 0.3	27.8 ± 1.9	Cl.c1nc2c(NCc3cn(CCCNCCCNC4CCCCC4)nn3)nc(N3CCNCC3)nc2[nH]1 [CX0298, N-Cyclohexyl-N’-(3-{4-[(2-piperazin-1-yl-9H-purin-6-ylamino)-methyl]-[1,2,3]triazol-1-yl}-propyl)-propane-1,3-diamine hydrochloride salt]	–	–	neutral antagonists	–	–	–	–	> 50	> 50
2.4 ± 0.4	28 ± 2.7	Cl.c1nc2c(NCC3CCC(CNCCCNC4CCCCC4)CC3)nc(N3CCNCC3)nc2[nH]1 (stereo not shown) [Compound B7, N-Cyclohexyl-N’-{4-[(2-piperazin-1-yl-9H-purin-6-ylamino)-methyl]-cyclohexylmethyl}-propane-1,3-diamine hydrochloride salt]	–	–	neutral antagonists	–	–	–	–	> 50	> 50
